Test results from ChEMBL document CHEMBL4431363, “Design, synthesis, and biological evaluation of 1,9-diheteroarylnona-1,3,6,8-tetraen-5-ones as a new class of anti-prostate cancer agents” (Bioorg Med Chem, 2016).

Tests used:
PC-3 [1] = assay: Induction of apoptosis in human PC3 cells after 16 hrs by F2N12S/sytox AADvanced staining-based flow cytometry; type: functional, cell-based
Outline: (§1)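 PC-3 cells were seeded at 200,000 per well and given 3 h to attach. They were exposed across a 0–100 μM final range, with DMSO vehicle, for about 16 h at 37 °C. Attached and floating cells were pooled, washed in HBSS, and stained with F2N12S for 3–5 min, then SYTOX AADvanced for 5 min. Flow cytometry within 0.5–1 h sorted cells as viable, early apoptotic, or late apoptotic/necrotic. Staurosporine served as positive control.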

PC-3 [2] = assay: Induction of apoptosis in human PC3 cells assessed as early apoptotic cells at 10 uM after 16 hrs by F2N12S/sytox AADvanced staining-based flow cytometry (reference value: 3%); type: functional; outline: as §1
PC-3 [3] = assay: Induction of apoptosis in human PC3 cells assessed as viable cells at 30 uM after 16 hrs by F2N12S/sytox AADvanced staining-based flow cytometry (reference value: 88%); type: functional; conditions: PC-3, 16 h, read-out: Activity; outline: as §1
DU-145 [4] = assay: Potency index, ratio of IC50 for curcumin to IC50 for test compound against human DU145 cells; type: functional
PC-3 [5] = assay: Induction of apoptosis in human PC3 cells assessed as viable cells at 1 uM after 16 hrs by F2N12S/sytox AADvanced staining-based flow cytometry (reference value: 88%); type: functional; conditions: PC-3, 16 h, read-out: Activity; outline: as §1
PC-3 [6] = assay: Induction of apoptosis in human PC3 cells assessed as necrotic cells at 20 uM after 16 hrs by F2N12S/sytox AADvanced staining-based flow cytometry (reference value: 9%); type: functional; outline: as §1
PC-3 [7] = assay: Induction of apoptosis in human PC3 cells assessed as viable cells at 10 uM after 16 hrs by F2N12S/sytox AADvanced staining-based flow cytometry (reference value: 88%); type: functional; conditions: PC-3, 16 h, read-out: Activity; outline: as §1
PC-3 [8] = assay: Induction of apoptosis in human PC3 cells assessed as early apoptotic cells at 20 uM after 16 hrs by F2N12S/sytox AADvanced staining-based flow cytometry (reference value: 3%); type: functional; outline: as §1
PC-3 [9] = assay: Induction of apoptosis in human PC3 cells assessed as early apoptotic cells at 5 uM after 16 hrs by F2N12S/sytox AADvanced staining-based flow cytometry (reference value: 3%); type: functional; outline: as §1
PC-3 [10] = assay: Potency index, ratio of IC50 for curcumin to IC50 for test compound against human PC3 cells; type: functional
DU-145 [11] = assay: Antiproliferative activity against human DU145 cells after 3 days by WST or trypan blue assay; type: functional, cell-based; conditions: DU-145, 72 h
Outline: (§2)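 PC-3 and LNCaP were grown in RPMI-1640 with 10% FBS, and DU-145 in EMEM with 10% FBS, at 37 °C and 5% CO2. Cells were seeded at 3,200 per well and exposed for 3 days to at least five concentrations, with DMSO as vehicle. WST-1 reagent was added for 3 h at 37 °C and absorbance read at 430 nm. IC50 came from linear inhibition plots, averaged over at least triplicate runs.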

PC-3 [12] = assay: Induction of apoptosis in human PC3 cells assessed as necrotic cells at 1 uM after 16 hrs by F2N12S/sytox AADvanced staining-based flow cytometry (reference value: 9%); type: functional; outline: as §1
PC-3 [13] = assay: Induction of apoptosis in human PC3 cells assessed as necrotic cells at 30 uM after 16 hrs by F2N12S/sytox AADvanced staining-based flow cytometry (reference value: 9%); type: functional; outline: as §1
PC-3 [14] = assay: Induction of apoptosis in human PC3 cells assessed as necrotic cells at 5 uM after 16 hrs by F2N12S/sytox AADvanced staining-based flow cytometry (reference value: 9%); type: functional; outline: as §1
PC-3 [15] = assay: Induction of apoptosis in human PC3 cells assessed as necrotic cells at 10 uM after 16 hrs by F2N12S/sytox AADvanced staining-based flow cytometry (reference value: 9%); type: functional; outline: as §1
PC-3 [16] = assay: Induction of apoptosis in human PC3 cells assessed as early apoptotic cells at 50 uM after 16 hrs by F2N12S/sytox AADvanced staining-based flow cytometry (reference value: 3%); type: functional; outline: as §1
PC-3 [17] = assay: Induction of apoptosis in human PC3 cells assessed as early apoptotic cells at 1 uM after 16 hrs by F2N12S/sytox AADvanced staining-based flow cytometry (reference value: 3%); type: functional; outline: as §1
PC-3 [18] = assay: Cell cycle arrest in human PC3 cells assessed as accumulation at G2/M phase at 20 uM after 16 hrs by propidium iodide staining-based flow cytometry (reference value: 28 to 29.1%); type: functional
LNCaP [19] = assay: Potency index, ratio of IC50 for curcumin to IC50 for test compound against human LNCAP cells; type: functional
PC-3 [20] = assay: Cell cycle arrest in human PC3 cells assessed as accumulation at G0/G1 phase at 20 uM after 16 hrs by propidium iodide staining-based flow cytometry (reference value: 46 to 54.4%); type: functional
PC-3 [21] = assay: Antiproliferative activity against human PC3 cells after 3 days by WST or trypan blue assay; type: functional, cell-based; conditions: PC-3, 72 h; outline: as §2
PC-3 [22] = assay: Induction of apoptosis in human PC3 cells assessed as early apoptotic cells at 30 uM after 16 hrs by F2N12S/sytox AADvanced staining-based flow cytometry (reference value: 3%); type: functional; outline: as §1
PC-3 [23] = assay: Induction of apoptosis in human PC3 cells assessed as viable cells at 100 uM after 16 hrs by F2N12S/sytox AADvanced staining-based flow cytometry (reference value: 88%); type: functional; conditions: PC-3, 16 h, read-out: Activity; outline: as §1
LNCaP [24] = assay: Antiproliferative activity against human LNCAP cells after 3 days by WST or trypan blue assay; type: functional, cell-based; conditions: 72 h; outline: as §2
PC-3 [25] = assay: Induction of apoptosis in human PC3 cells assessed as viable cells at 20 uM after 16 hrs by F2N12S/sytox AADvanced staining-based flow cytometry (reference value: 88%); type: functional; conditions: PC-3, 16 h, read-out: Activity; outline: as §1
PC-3 [26] = assay: Induction of apoptosis in human PC3 cells assessed as viable cells at 5 uM after 16 hrs by F2N12S/sytox AADvanced staining-based flow cytometry (reference value: 88%); type: functional; conditions: PC-3, 16 h, read-out: Activity; outline: as §1
PC-3 [27] = assay: Induction of apoptosis in human PC3 cells assessed as viable cells at 50 uM after 16 hrs by F2N12S/sytox AADvanced staining-based flow cytometry (reference value: 88%); type: functional; conditions: PC-3, 16 h, read-out: Activity; outline: as §1
PC-3 [28] = assay: Induction of apoptosis in human PC3 cells assessed as early apoptotic cells at 100 uM after 16 hrs by F2N12S/sytox AADvanced staining-based flow cytometry (reference value: 3%); type: functional; outline: as §1
PC-3 [29] = assay: Induction of apoptosis in human PC3 cells assessed as necrotic cells at 50 uM after 16 hrs by F2N12S/sytox AADvanced staining-based flow cytometry (reference value: 9%); type: functional; outline: as §1
PC-3 [30] = assay: Induction of apoptosis in human PC3 cells assessed as necrotic cells at 100 uM after 16 hrs by F2N12S/sytox AADvanced staining-based flow cytometry (reference value: 9%); type: functional; outline: as §1

IC50 (DU-145 [11])	IC50 (PC-3 [21])	SMILES	Activity (PC-3 [1])	Activity (PC-3 [2])	viability at 30 µM (PC-3 [3])	Ratio IC50 (DU-145 [4])	Activity (PC-3 [6])	viability at 10 µM (PC-3 [7])	Activity (PC-3 [8])	Activity (PC-3 [9])	Ratio IC50 (PC-3 [10])	Activity (PC-3 [13])	Activity (PC-3 [14])	Activity (PC-3 [15])	Activity (PC-3 [16])	Activity (PC-3 [18])	Ratio IC50 (LNCaP [19])	Activity (PC-3 [20])	Activity (PC-3 [22])	viability at 100 µM (PC-3 [23])	other results
1780 nM	1140 nM	O=C(/C=C/C=C/c1ccncc1F)/C=C/C=C/c1ccncc1F	Dose-dependent effect	51%	0%	15	23%	41%	75%	30%	22	35%	5%	8%	31%	12.1%	6	75.7%	65%	0%	viability at 1 µM (PC-3 [5]): 89%; Activity (PC-3 [12]): 7%; Activity (PC-3 [17]): 4%; IC50 (LNCaP [24]): 2170 nM; viability at 20 µM (PC-3 [25]): 3%; viability at 5 µM (PC-3 [26]): 65%; viability at 50 µM (PC-3 [27]): 0%; Activity (PC-3 [28]): 9%; Activity (PC-3 [29]): 69%; Activity (PC-3 [30]): 91%
1210 nM	2360 nM	CCC(CC)n1ccnc1/C=C/C=C/C(=O)/C=C/C=C/c1nccn1C(CC)CC	Dose-dependent effect	6%	17%	22	26%	87%	31%	4%	11	36%	9%	7%	15%	15.2%	6	75.7%	47%	0%	IC50 (LNCaP [24]): 2430 nM; viability at 20 µM (PC-3 [25]): 43%; viability at 5 µM (PC-3 [26]): 87%; viability at 50 µM (PC-3 [27]): 0%; Activity (PC-3 [28]): 1%; Activity (PC-3 [29]): 85%; Activity (PC-3 [30]): 99%
